ChEMBL document CHEMBL3046000, “Design and synthesis of 1-(benzothiazol-5-yl)-1H-1,2,4-triazol-5-ones as protoporphyrinogen oxidase inhibitors” (Bioorg Med Chem, 2013)

Columns and labels:
[1] = test system: Veronica polita; test: Post-emergence herbicidal activity against Veronica polita assessed as plant growth inhibition at 75 g ai/ha; assay type: functional; conditions: read-out: GI
Method in brief: (§1)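 Compounds formulated as 100 g/L emulsifiable concentrates in DMF with Tween-80 as emulsifier, then diluted with water. Sprayed post-emergence onto pot-grown plants in a greenhouse, with broadleaf weeds at the 2-leaf stage and grasses at the 1-leaf stage. Clay soil with 1.6% organic matter and CEC 12.1 […]; relative humidity about 50%. Rate (g ai/ha) = active ingredient ÷ pot surface area. Untreated and DMF + Tween-80 solvent controls.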

[2] = test system: Eleusine indica; test: Post-emergence herbicidal activity against Eleusine indica assessed as plant growth inhibition at 75 g ai/ha; assay type: functional; conditions: read-out: GI; method in brief: as §1
[3] = test system: Myosoton aquaticum; test: Post-emergence herbicidal activity against Myosoton aquaticum assessed as plant growth inhibition at 75 g ai/ha; assay type: functional; conditions: read-out: GI; method in brief: as §1
[4] = test system: Brassica juncea; test: Post-emergence herbicidal activity against Brassica juncea seedlings assessed as plant growth inhibition at 150 g ai/ha measured 15 days after compound treatment under greenhouse conditions; assay type: functional; conditions: 360 h, read-out: GI
[5] = Phytotoxicity against four-leaf stage Gossypium hirsutum (cotton) plants assessed as plant growth inhibition at 150 g ai/ha applied through spraying measured 30 days after compound treatment under greenhouse conditions; assay type: organism-based; conditions: in vivo, read-out: GI
[6] = test system: Chenopodium album; test: Post-emergence herbicidal activity against Chenopodium album seedlings assessed as plant growth inhibition at 75 g ai/ha measured 15 days after compound treatment under greenhouse conditions; assay type: functional; conditions: 360 h, read-out: GI
[7] = test system: Senna tora; test: Post-emergence herbicidal activity against Senna tora assessed as plant growth inhibition at 75 g ai/ha; assay type: functional; conditions: read-out: GI; method in brief: as §1
[8] = Phytotoxicity against 4-leaf stage Triticum aestivum (wheat) plants assessed as plant growth inhibition at 150 g ai/ha applied through spraying measured 30 days after compound treatment under greenhouse conditions; assay type: organism-based; conditions: in vivo, read-out: GI
[9] = test system: Echinochloa crus-galli; test: Post emergence herbicidal activity against Echinochloa crus-galli (barnyard grass) seedlings assessed as plant growth inhibition at 75 g ai/ha measured 15 days after compound treatment under greenhouse conditions; assay type: functional; conditions: 360 h, read-out: GI
[10] = test system: Amaranthus retroflexus; test: Post emergence herbicidal activity against Amaranthus retroflexus seedlings assessed as plant growth inhibition at 150 g ai/ha measured 15 days after compound treatment under greenhouse conditions; assay type: functional; conditions: 360 h, read-out: GI
[11] = test system: Commelina communis; test: Post-emergence herbicidal activity against Commelina communis (Asiatic dayflower) assessed as plant growth inhibition at 75 g ai/ha; assay type: functional; conditions: read-out: GI; method in brief: as §1
[12] = test system: Ludwigia prostrata; test: Post-emergence herbicidal activity against Ludwigia prostrata assessed as plant growth inhibition at 75 g ai/ha; assay type: functional; conditions: read-out: GI; method in brief: as §1
[13] = test system: Setaria faberi; test: Post-emergence herbicidal activity against Setaria faberi (Giant Foxtail) seedlings assessed as plant growth inhibition at 75 g ai/ha measured 15 days after compound treatment under greenhouse conditions; assay type: functional; conditions: 360 h, read-out: GI
[14] = test system: Chenopodium album; test: Post-emergence herbicidal activity against Chenopodium album seedlings assessed as plant growth inhibition at 150 g ai/ha measured 15 days after compound treatment under greenhouse conditions; assay type: functional; conditions: 360 h, read-out: GI
[15] = test system: Digitaria sanguinalis; test: Post-emergence herbicidal activity against Digitaria sanguinalis (hairy crabgrass) seedlings assessed as plant growth inhibition at 37.5 g ai/ha measured 15 days after compound treatment under greenhouse conditions; assay type: functional; conditions: 360 h, read-out: GI
[16] = test system: Polygonum humifusum; test: Post-emergence herbicidal activity against Polygonum humifusum assessed as plant growth inhibition at 75 g ai/ha; assay type: functional; conditions: read-out: GI; method in brief: as §1
[17] = test system: Chenopodium album; test: Post-emergence herbicidal activity against Chenopodium album seedlings assessed as plant growth inhibition at 37.5 g ai/ha measured 15 days after compound treatment under greenhouse conditions; assay type: functional; conditions: 360 h, read-out: GI
[18] = test system: Cerastium arvense; test: Post-emergence herbicidal activity against Cerastium arvense assessed as plant growth inhibition at 75 g ai/ha; assay type: functional; conditions: read-out: GI; method in brief: as §1
[19] = Phytotoxicity against four-leaf stage Oryza sativa (rice) plants assessed as plant growth inhibition at 150 g ai/ha applied through spraying measured 30 days after compound treatment under greenhouse conditions; assay type: organism-based; conditions: in vivo, read-out: GI
[20] = test system: Digitaria sanguinalis; test: Post-emergence herbicidal activity against Digitaria sanguinalis (hairy crabgrass) seedlings assessed as plant growth inhibition at 150 g ai/ha measured 15 days after compound treatment under greenhouse conditions; assay type: functional; conditions: 360 h, read-out: GI
[21] = test system: Echinochloa crus-galli; test: Post emergence herbicidal activity against Echinochloa crus-galli (barnyard grass) seedlings assessed as plant growth inhibition at 37.5 g ai/ha measured 15 days after compound treatment under greenhouse conditions; assay type: functional; conditions: 360 h, read-out: GI
[22] = target: T1, Protoporphyrinogen oxidase, chloroplastic (Nicotiana tabacum, UniProt O24163); test: Inhibition of Nicotiana tabacum (tobacco) recombinant PPO assessed as protoporphyrin IX formation at room temperature by fluorimetric assay
T1 sequence (O24163 whole entry): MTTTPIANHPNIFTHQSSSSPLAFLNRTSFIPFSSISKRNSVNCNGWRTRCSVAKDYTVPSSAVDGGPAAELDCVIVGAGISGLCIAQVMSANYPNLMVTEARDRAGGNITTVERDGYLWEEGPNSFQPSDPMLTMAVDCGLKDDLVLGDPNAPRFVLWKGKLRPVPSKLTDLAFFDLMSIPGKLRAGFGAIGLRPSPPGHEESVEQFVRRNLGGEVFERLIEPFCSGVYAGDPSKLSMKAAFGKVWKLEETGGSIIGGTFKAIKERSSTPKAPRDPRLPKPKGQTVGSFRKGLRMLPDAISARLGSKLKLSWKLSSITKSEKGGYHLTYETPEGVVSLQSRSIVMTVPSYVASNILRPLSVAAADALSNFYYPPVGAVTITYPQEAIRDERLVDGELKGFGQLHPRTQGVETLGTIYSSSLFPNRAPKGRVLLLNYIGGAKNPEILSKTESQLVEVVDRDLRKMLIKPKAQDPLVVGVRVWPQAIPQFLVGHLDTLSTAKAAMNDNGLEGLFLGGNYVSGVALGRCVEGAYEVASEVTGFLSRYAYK

[23] = test system: Echinochloa crus-galli; test: Post emergence herbicidal activity against Echinochloa crus-galli (barnyard grass) seedlings assessed as plant growth inhibition at 150 g ai/ha measured 15 days after compound treatment under greenhouse conditions; assay type: functional; conditions: 360 h, read-out: GI
[24] = Phytotoxicity against 4-leaf stage Glycine max (soybean) plants assessed as plant growth inhibition at 75 g ai/ha applied through spraying measured 30 days after compound treatment under greenhouse conditions; assay type: organism-based; conditions: in vivo, read-out: GI
[25] = test system: Solanum nigrum; test: Post-emergence herbicidal activity against Solanum nigrum (black nightshade) assessed as plant growth inhibition at 75 g ai/ha; assay type: functional; conditions: read-out: GI; method in brief: as §1
[26] = test system: Sonchus asper; test: Post-emergence herbicidal activity against Sonchus asper assessed as plant growth inhibition at 75 g ai/ha; assay type: functional; conditions: read-out: GI; method in brief: as §1
[27] = test system: Amaranthus retroflexus; test: Post emergence herbicidal activity against Amaranthus retroflexus seedlings assessed as plant growth inhibition at 75 g ai/ha measured 15 days after compound treatment under greenhouse conditions; assay type: functional; conditions: 360 h, read-out: GI
[28] = test system: Setaria faberi; test: Post-emergence herbicidal activity against Setaria faberi (Giant Foxtail) seedlings assessed as plant growth inhibition at 37.5 g ai/ha measured 15 days after compound treatment under greenhouse conditions; assay type: functional; conditions: 360 h, read-out: GI
[29] = Phytotoxicity against 4-leaf stage Glycine max (soybean) plants assessed as plant growth inhibition at 150 g ai/ha applied through spraying measured 30 days after compound treatment under greenhouse conditions; assay type: organism-based; conditions: in vivo, read-out: GI
[30] = test system: Amaranthus spinosus; test: Post-emergence herbicidal activity against Amaranthus spinosus assessed as plant growth inhibition at 75 g ai/ha; assay type: functional; conditions: read-out: GI; method in brief: as §1
[31] = Phytotoxicity against four-leaf stage Zea mays cv. Anjou (maize) plants assessed as plant growth inhibition at 150 g ai/ha applied through spraying measured 30 days after compound treatment under greenhouse conditions; assay type: organism-based; conditions: in vivo, read-out: GI
[32] = test system: Digitaria sanguinalis; test: Post-emergence herbicidal activity against Digitaria sanguinalis (hairy crabgrass) seedlings assessed as plant growth inhibition at 75 g ai/ha measured 15 days after compound treatment under greenhouse conditions; assay type: functional; conditions: 360 h, read-out: GI
[33] = test system: Alkekengi officinarum; test: Post-emergence herbicidal activity against Physalis alkekengi assessed as plant growth inhibition at 75 g ai/ha; assay type: functional; conditions: read-out: GI; method in brief: as §1
[34] = test system: Brassica juncea; test: Post-emergence herbicidal activity against Brassica juncea seedlings assessed as plant growth inhibition at 37.5 g ai/ha measured 15 days after compound treatment under greenhouse conditions; assay type: functional; conditions: 360 h, read-out: GI
[35] = test system: Symphyotrichum subulatum; test: Post-emergence herbicidal activity against Symphyotrichum subulatum assessed as plant growth inhibition at 75 g ai/ha; assay type: functional; conditions: read-out: GI; method in brief: as §1
[36] = test system: Phytolacca acinosa; test: Post-emergence herbicidal activity against Raddix phytolaccae assessed as plant growth inhibition at 75 g ai/ha; assay type: functional; conditions: read-out: GI; method in brief: as §1
[37] = test system: Brassica juncea; test: Post-emergence herbicidal activity against Brassica juncea seedlings assessed as plant growth inhibition at 75 g ai/ha measured 15 days after compound treatment under greenhouse conditions; assay type: functional; conditions: 360 h, read-out: GI
[38] = Phytotoxicity against four-leaf stage Brassica napus (oilseed rape) plants assessed as plant growth inhibition at 150 g ai/ha applied through spraying measured 30 days after compound treatment under greenhouse conditions; assay type: organism-based; conditions: in vivo, read-out: GI
[39] = test system: Ammannia baccifera; test: Post-emergence herbicidal activity against Ammannia baccifera assessed as plant growth inhibition at 75 g ai/ha; assay type: functional; conditions: read-out: GI; method in brief: as §1
[40] = test system: Boehmeria nivea; test: Post-emergence herbicidal activity against Boehmeria nivea assessed as plant growth inhibition at 75 g ai/ha; assay type: functional; conditions: read-out: GI; method in brief: as §1
[41] = test system: Setaria faberi; test: Post-emergence herbicidal activity against Setaria faberi (Giant Foxtail) seedlings assessed as plant growth inhibition at 150 g ai/ha measured 15 days after compound treatment under greenhouse conditions; assay type: functional; conditions: 360 h, read-out: GI
[42] = test system: Capsella bursa-pastoris; test: Post-emergence herbicidal activity against Capsella bursa-pastoris assessed as plant growth inhibition at 75 g ai/ha; assay type: functional; conditions: read-out: GI; method in brief: as §1
[43] = test system: Amaranthus retroflexus; test: Post emergence herbicidal activity against Amaranthus retroflexus seedlings assessed as plant growth inhibition at 37.5 g ai/ha measured 15 days after compound treatment under greenhouse conditions; assay type: functional; conditions: 360 h, read-out: GI

CCOC(=O)C(C)Sc1nc2cc(-n3nc(C)n(C(F)F)c3=O)c(F)cc2s1 (stereo not drawn)
50%: inhibition at 720 h [19]
240 nM: Ki [22]
70%: inhibition at 720 h [5]
≥ 90%: inhibition of growth at 150 g/ha [4] | inhibition of growth at 150 g/ha [10] | inhibition of growth at 75 g/ha [13] | inhibition of growth at 150 g/ha [14] | inhibition of growth at 150 g/ha [20] | inhibition of growth at 150 g/ha [23] | inhibition of growth at 37.5 g/ha [28] | inhibition of growth at 37.5 g/ha [34] | inhibition of growth at 75 g/ha [37] | inhibition of growth at 150 g/ha [41]
100%: inhibition of growth at 75 g/ha [1] | inhibition of growth at 75 g/ha [2] | inhibition of growth at 75 g/ha [16] | inhibition of growth at 75 g/ha [18] | inhibition of growth at 75 g/ha [25] | inhibition of growth at 75 g/ha [26] | inhibition of growth at 75 g/ha [30] | inhibition of growth at 75 g/ha [35] | inhibition at 720 h [38] | inhibition of growth at 75 g/ha [40] | inhibition of growth at 75 g/ha [42]
60%: inhibition of growth at 75 g/ha [6] | inhibition of growth at 37.5 g/ha [17]
30%: inhibition at 720 h [31]
> 90%: inhibition of growth at 75 g/ha [3] | inhibition of growth at 75 g/ha [7] | inhibition of growth at 75 g/ha [11] | inhibition of growth at 75 g/ha [12] | inhibition of growth at 75 g/ha [33] | inhibition of growth at 75 g/ha [36] | inhibition of growth at 75 g/ha [39]
0%: inhibition at 720 h [24] | inhibition at 720 h [29]
80%: inhibition at 720 h [8] | inhibition of growth at 75 g/ha [9] | inhibition of growth at 37.5 g/ha [15] | inhibition of growth at 37.5 g/ha [21] | inhibition of growth at 75 g/ha [27] | inhibition of growth at 75 g/ha [32] | inhibition of growth at 37.5 g/ha [43]
